Compound activity (PubChem BioAssay)
Compounds with a hit are over-represented: about 2.3% of the library has one in this group of screens.
SKN-1 inh: inhibitors of C. elegans SKN-1; C. elegans VP596 Pgst-4::GFP/RFP ratio, acrylamide-induced, 24 h; actives 0.49% (n = 360,000); inhibition, % at 21.8 µM; AID 624304;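 active = interference check ratio from 0.5 to 1.5 plus GFP to RFP signal ratio inhibition reaching or exceeding a fixed threshold, cut at about 30% in these data, passing the limit was not always enough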
DNMT1 block: DNMT1 (human) enzyme inhibition; DNMT1 molecular beacon, Hinp1I cleavage, fluorescence; inhibition (reported as % activation of signal), % at 10 µM; actives 0.83% (n = 360,000); in the data active = inhibition above about 50%
MT1-MMP act inh: inhibitors of human MT1-MMP activation; P50281; HT1080 RFP-PRO-GFP cells, GFP/RFP ratio fluorescence, overnight; percent of plate control window, DMSO zero; GFP/RFP ratio change, % at 20 µM; actives 0.061% (n = 360,000);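 active = GFP/RFP ratio change of at least 30% with cell ATP level not reduced by more than half and red fluorescence within 50% of control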
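Assay system: RFP-PRO-GFP reporter HT1080 cells; read-out basis: GFP/RFP fluorescence ratio; benchmarks: DMSO wells and RFP-L50D-GFP cells; doses: 20 µM single dose, 1% DMSO; schedule: overnight cell settling, then overnight compound exposure, 37 °C, 5% CO2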
SUMO1-SIM PPI: SUMO1-SIM interaction modulation; P63165; SUMO1 binding to a labelled peptide, TR-FRET, 1 h; inhibition, % at 20 µM; actives 0.33% (n = 360,000); AID 602429; in the data active = inhibition above about 37%
Target sequence (P63165 whole entry, looked up): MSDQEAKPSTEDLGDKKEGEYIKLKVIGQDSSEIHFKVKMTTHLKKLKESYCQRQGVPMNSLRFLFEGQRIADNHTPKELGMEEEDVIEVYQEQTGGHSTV
Rpn11 block: inhibitors of human proteasome Rpn11 | O00487 | human 26S proteasome, Ub4-pepOG fluorescence polarization; 20S core pre-blocked with epoxomicin | inhibition, % at 20 µM | actives 0.59% (n = 360,000) | AID 588493;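 active = inhibition at 20 µM, scaled to each plate's controls, above about 33%, limit read from the data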
Target sequence (O00487 whole entry, looked up): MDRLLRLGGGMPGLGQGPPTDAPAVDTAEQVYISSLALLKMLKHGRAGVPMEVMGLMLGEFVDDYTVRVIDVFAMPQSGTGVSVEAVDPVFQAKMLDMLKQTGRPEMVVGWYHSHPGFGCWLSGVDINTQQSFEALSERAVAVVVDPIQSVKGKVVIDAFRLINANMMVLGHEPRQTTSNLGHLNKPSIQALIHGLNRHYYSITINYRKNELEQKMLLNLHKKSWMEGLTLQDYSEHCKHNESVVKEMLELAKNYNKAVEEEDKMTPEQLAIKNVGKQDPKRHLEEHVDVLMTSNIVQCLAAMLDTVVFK
CSN deneddyl inh: blocks human CSN-mediated cullin deneddylation | Q92905 | Purified CSN, SCF-Nedd8-OG deneddylation, fluorescence polarization | inhibition, % at 12.5 µM | actives 0.38% (n = 360,000) | AID 651999;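 active = pattern-corrected inhibition above about 35%, with an unprinted fluorescence ratio check between 0.5 and 1.5, limit read from the data, passing the limit was not always enough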
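Schedule: reaction 90 min, room temperature / Assay system: HEK293T-derived human Csn5 enzyme / Input: Csn5 at 0.24 nM final / Measure: inhibition of Csn5 cleavage, % / Control set: substrate-only high control, full reaction low control / Technique: fluorescence polarization of the substrate / Buffer or medium: Tris/NaCl/DTT buffer, pH 7.5 / Reagent: SCFSkp2-Nedd8OG substrate at 10 nM final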
Beacon interf DR: beacon fluorescence artifact, dose response counter-screen. shares compounds with DNMT1 block. molecular beacon fluorescence, spectral interference counter-screen. IC50, µM. 200 tested, under 10 active; call rule not given here
DNMT1 inh conf: DNMT1 inhibition confirmation, single concentration. shares compounds with DNMT1 block. DNMT1 molecular beacon HinP1I cleavage, fluorescence. inhibition, % at 10 µM. actives 8% (n = 2,300). AID 602385;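 active = average inhibition of at least 30% in the single-concentration confirmation test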
DNMT1 interf: beacon fluorescence artifact counter-screen; actives 1% (n = 2,300); DNMT1 molecular beacon spectral interference counterscreen, fluorescence 485/520; shares compounds with DNMT1 block; activation (fluorescence interference), % at 10 µM;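 active = activation of at least 30% at 10 µM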;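 note: DNMT1 catalytic domain with a HinP1I cleavage step and a FAM/dabcyl DNA beacon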
Large screens that a line does not name were inactive (follow-up assays come after a bar, where shown).

CCc1ccc(OCC(=O)N/N=C\c2ccco2)c([N+](=O)[O-])c1	DNMT1 block 81 | DNMT1 inh conf inactive | DNMT1 interf inactive
COc1ccc(S(=O)(=O)NCc2ccc3c(c2)cc(C)n3C)cc1	DNMT1 block 59 | DNMT1 inh conf inactive | DNMT1 interf inactive
COc1cccc(N=Nc2ccc(O)c3ncccc23)c1	none
COC(=O)CCNC(=O)c1ccc2nc(Cc3ccc(OC)cc3)oc2c1	none
COc1ccc(Cl)cc1NC(=O)C/C(C)=N/NC(=O)c1ccccc1[N+](=O)[O-]	none
CC(OC(=O)CCN=C1NS(=O)(=O)c2ccccc21)C(=O)c1ccccc1 (stereo unspecified)	DNMT1 block 72.2 | DNMT1 inh conf inactive | DNMT1 interf inactive
COC(=O)[C@]12CCCCC=C1N(CCC1=CCCCC1)C(=O)[C@H](CC(=O)N1CCC(c3ccccc3)CC1)C2	none (no result: DNMT1 block, Rpn11 block)
CCNC(=O)C1(C)CCCN(Cc2cccc3c(OC)cc(C(=O)OCC)cc23)C1 (stereo unspecified)	none
CCCNC(=O)Cn1c(=O)/c(=C/c2ccc(-c3cccc([N+](=O)[O-])c3)o2)s/c1=C\C(=O)C(C)(C)C	DNMT1 block 68.1 | DNMT1 inh conf inactive | DNMT1 interf inactive
O=C(Nc1ccc(Cl)c(-c2nc3ccccc3[nH]2)c1)c1ccc2c(c1)OCO2	none
O=C(CCCCC(=O)NCc1cccs1)NCc1cccs1	none
O=C(O)C/C(=C\c1cc(Cl)c2c(c1)OCO2)c1nc2ccccc2s1	DNMT1 block 52.9 | DNMT1 inh conf inactive | DNMT1 interf inactive
Cc1nn(-c2ccccc2)c(Cl)c1/C=N/Nc1ccc(S(=O)(=O)Nc2ccccc2C(=O)O)cc1[N+](=O)[O-]	DNMT1 block 100 | Beacon interf DR inactive | DNMT1 inh conf 82 | DNMT1 interf inactive
O=C(COC(=O)c1cc2c(s1)CCCC2)Nc1ccc(Cl)cn1	none
COc1ccc(NC(=O)CCS(=O)(=O)c2ccc(OC)cc2)cc1	none
Cn1cc(/C=C(\C#N)C(=O)Nc2cccc([N+](=O)[O-])c2)c2ccccc21	DNMT1 block 61 | DNMT1 inh conf inactive | DNMT1 interf inactive
Cc1nn(CC(=O)Nc2ccc3c(c2)nc2n3CCN(C3CCCCC3)C2)c(=O)c2ccccc12	DNMT1 block 80.3 | DNMT1 inh conf inactive | DNMT1 interf inactive
CC1(C(=O)NS(=O)(=O)c2cccc(C#N)c2)CCN1C(=O)C1(c2ccccc2)CC1 (stereo unspecified)	none
COc1cc(C)c2sc3ccccc3c(=O)c2c1NCCN(C)C	none
CCc1nc(NCc2cccs2)c2nnn(Cc3ccccc3)c2n1	DNMT1 block 67.3 | DNMT1 inh conf inactive | DNMT1 interf inactive
CSc1nnc(C)c(=O)n1COC(=O)COc1ccc(Cl)cc1	DNMT1 block 110 | DNMT1 inh conf inactive | DNMT1 interf inactive
O=[N+]([O-])c1cc(/C=N/n2c(-c3ccncc3)n[nH]c2=S)ccc1Cl	DNMT1 block 54.9 | DNMT1 inh conf inactive | DNMT1 interf inactive
Cc1cccc(C)c1Cn1c(C)c(C(=O)NCCC#N)sc1=O	none
CCOC(=O)C1=CCC(c2ccccc2C)N(S(=O)(=O)c2ccc(C)cc2)C1 (stereo unspecified)	none
Cc1cccc(C)c1NC(=O)C(c1cc2ccccc2o1)N1CCC(c2ccccc2)CC1 (stereo unspecified)	none (no result: DNMT1 block, Rpn11 block)
C=CCC(NC(=O)N(C)C)(C(C)=O)C(=O)OC (stereo unspecified)	none (no result: DNMT1 block, Rpn11 block)
CCOc1ccc(N=c2cc(-c3ccc(OC)cc3)oc3ccccc23)cc1	DNMT1 block 95 | DNMT1 inh conf inactive | DNMT1 interf inactive
Cc1ccc(C)n1/N=C1/NC(=O)CS1	DNMT1 block 90, CSN deneddyl inh 46 | DNMT1 inh conf inactive | DNMT1 interf inactive
COc1cccc(C(O)c2nc(-c3cccc(C(F)(F)F)c3)cs2)c1 (stereo unspecified)	none
C=CCn1c(SCC(C)=O)nc2scc(-c3ccco3)c2c1=O	DNMT1 block 75 | DNMT1 inh conf inactive | DNMT1 interf inactive
CC1=C(C(=O)Nc2ccccc2)C(c2ccncc2)C(C#N)=C(SCC(=O)Nc2ccccc2)N1 (stereo unspecified)	none
COc1ccc(N2CCN(C(CNC(=O)C(=O)NCCc3c[nH]c4ccccc34)c3ccco3)CC2)cc1 (stereo unspecified)	DNMT1 block 78 | DNMT1 inh conf inactive | DNMT1 interf inactive
COc1cccc(C(O)c2nc(-c3ccc(Cl)cc3)cs2)c1 (stereo unspecified)	none
O=C(CCS(=O)(=O)c1ccc(Br)cc1)NCc1cccs1	DNMT1 block 58.7 | DNMT1 inh conf inactive | DNMT1 interf inactive
O=[N+]([O-])c1ccc(-c2nn(-c3ccccc3)cc2/C=N/n2c(-c3ccncc3)n[nH]c2=S)cc1	DNMT1 block 56.8 | DNMT1 inh conf inactive | DNMT1 interf inactive
CCN(CC)CCC(=O)Nc1cccc2c1C(=O)c1ccccc1C2=O	DNMT1 block 73.1 | Beacon interf DR inactive | DNMT1 inh conf 52.8 | DNMT1 interf inactive
O=C(O)C1Nc2c(Cl)cc(Cl)c(Cl)c2C2C=CCC12 (stereo unspecified)	DNMT1 block 83, SUMO1-SIM PPI 63 (not shown: Rpn11 block) | Beacon interf DR inactive | DNMT1 inh conf 85 | DNMT1 interf inactive
Cc1oc2c(c1C(=O)O)C(=O)c1ccccc1C2=O	none
COc1cccc(C(=O)Nc2ccc(S(=O)(=O)NCc3ccco3)cc2)c1	none
CNS(=O)(=O)c1ccc(NC(=O)c2cnn3c(C(F)F)cc(-c4ccccc4)nc23)cc1	DNMT1 block 53, CSN deneddyl inh 72 | DNMT1 inh conf inactive | DNMT1 interf inactive
O=C(/C=C/c1ccco1)NC(=S)Nc1ccc(O)c(-c2nc3ccccc3s2)c1	DNMT1 block 67.3 | DNMT1 inh conf inactive | DNMT1 interf inactive
C#CCOCCOCCOCCNc1nc(N2CCN(C(=O)[C@H](CCC(=O)O)n3cc(CN)nn3)CC2)nc(N2CCN(C(=O)[C@H](CCCCN)n3cc([C@@H](N)CC(N)=O)nn3)CC2)n1	none
N=C1/C(=C/c2cccn2-c2ccc([N+](=O)[O-])cc2)C(=O)N=C2SC=CN12	none
